Laboratory results taken from ChEMBL document CHEMBL1145027, “Design and synthesis of statine-based cell-permeable peptidomimetic inhibitors of human beta-secretase” (J Med Chem, 2003).
Where a SMILES comes first, the peptide text is derived from it. [ ]: non-standard residue; d: D form. Sta = CC(C)C[C@H](N)[C@@H](O)CC(=O)O

Key:
[1] = biological target: Beta-secretase 1 (Homo sapiens, UniProt P56817); test: Inhibition of human beta-secretase (BACE) in MBP-C125 assay
Method in brief: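 BACE activity measured with maltose-binding protein fused C-125 (MBP-C125) substrate; IC50 taken as the concentration giving 50% inhibition of enzyme activity, averaged from two or more runs.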

[2] = tested on: HEK293; test: Inhibition of A beta-secretion in transfected human embryonic kidney (HEK293) cells; assay type: functional, cell-based
Method in brief: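 Transfected HEK-293 cells incubated with inhibitor; Aβ secretion measured and EC50 taken as the concentration giving 50% inhibition of Aβ production.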

Beta-secretase 1, sequence (P56817 whole entry, the tested form may be a part): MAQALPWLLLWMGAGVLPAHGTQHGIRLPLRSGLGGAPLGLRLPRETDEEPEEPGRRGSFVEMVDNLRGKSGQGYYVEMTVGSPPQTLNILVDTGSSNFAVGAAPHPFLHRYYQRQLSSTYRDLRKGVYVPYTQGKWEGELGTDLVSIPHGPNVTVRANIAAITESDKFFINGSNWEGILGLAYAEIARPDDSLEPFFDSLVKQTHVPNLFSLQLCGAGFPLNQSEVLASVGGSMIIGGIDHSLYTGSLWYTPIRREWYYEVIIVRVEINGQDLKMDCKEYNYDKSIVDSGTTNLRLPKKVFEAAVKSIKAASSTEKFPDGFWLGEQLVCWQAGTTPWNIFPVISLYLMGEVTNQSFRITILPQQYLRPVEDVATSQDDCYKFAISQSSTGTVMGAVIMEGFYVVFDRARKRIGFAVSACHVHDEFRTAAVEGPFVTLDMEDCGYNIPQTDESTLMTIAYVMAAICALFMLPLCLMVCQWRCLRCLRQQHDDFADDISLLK

Row | Structure (SMILES) | IC50 [1] | EC50 [2]
1 | CSCC[C@H](NC(=O)[C@@H](NC(=O)OC(C)(C)C)C(C)C)C(=O)NC(CC(C)C)[C@@H](O)CC(=O)N[C@@H](C(=O)NCc1ccccc1)C(C)C (stereo partly specified) | > 200 µM | 
2 | CSCC[C@H](NC(=O)[C@@H](NC(=O)OC(C)(C)C)C(C)C)C(=O)NC(CC(C)C)[C@@H](O)CC(=O)N[C@@H](C(=O)NCCCC(=O)O)C(C)C (stereo partly specified) | 47 µM | 
3 | CSCC[C@H](NC(=O)[C@@H](NC(=O)OC(C)(C)C)C(C)C)C(=O)NC(CC(C)C)[C@@H](O)CC(=O)N[C@@H](C(=O)NC1CCCCC1)C(C)C (stereo partly specified) | > 200 µM | 
4 | CSCC[C@H](NC(=O)[C@@H](NC(=O)OC(C)(C)C)C(C)C)C(=O)NC(CC(C)C)[C@@H](O)CC(=O)N[C@@H](C(=O)NO)C(C)C (stereo partly specified) | 94 µM | 
5 | COC(=O)[C@@H]1CC(NC(=O)[C@H](NC(=O)C[C@H](O)[C@@H](Cc2cc(F)cc(F)c2)NC(=O)C(O)c2ccccc2-c2ccccc2)C(C)C)C[C@H](C(=O)OC)C1 (single isomer, unassigned; isomer 2) | 10 µM | > 10 µM
6 | COC(=O)[C@@H]1CC(NC(=O)[C@H](NC(=O)C[C@H](O)C(CC(C)C)NC(=O)[C@H](CCSC)NC(=O)[C@@H](NC(=O)OC(C)(C)C)C(C)C)C(C)C)C[C@H](C(=O)OC)C1 (stereo partly specified) | 10 µM | 
7 | CSCC[C@H](NC(=O)[C@@H](NC(=O)OC(C)(C)C)C(C)C)C(=O)NC(CC(C)C)[C@@H](O)CC(=O)N[C@@H](C(=O)NCCC(=O)O)C(C)C (stereo partly specified) | 30 µM | 
8 | COC(=O)CCCNC(=O)[C@H](NC(=O)C[C@H](O)C(CC(C)C)NC(=O)[C@H](CCSC)NC(=O)[C@@H](NC(=O)OC(C)(C)C)C(C)C)C(C)C (stereo partly specified) | 47 µM | 
9 | CSCC[C@H](NC(=O)[C@@H](NC(=O)OC(C)(C)C)C(C)C)C(=O)NC(CC(C)C)[C@@H](O)CC(=O)N[C@@H](C(=O)NCc1ccc2c(c1)OCO2)C(C)C (stereo partly specified) | > 100 µM | 
10 | CSCC[C@H](NC(=O)[C@@H](NC(=O)OC(C)(C)C)C(C)C)C(=O)NC(CC(C)C)[C@@H](O)CC(=O)N[C@@H](C(=O)NC1C[C@@H](C(=O)O)C[C@@H](C(=O)O)C1)C(C)C (stereo partly specified) | 0.3 µM | 
11 | CCCCNC(=O)[C@H](NC(=O)C[C@H](O)C(CC(C)C)NC(=O)[C@H](CCSC)NC(=O)[C@@H](NC(=O)OC(C)(C)C)C(C)C)C(C)C (stereo partly specified) | > 200 µM | 
12 | COC(=O)[C@@H]1CC(NC(=O)[C@H](NC(=O)C[C@H](O)[C@@H](Cc2cc(F)cc(F)c2)NC(=O)C(O)c2ccccc2-c2ccccc2)C(C)C)C[C@H](C(=O)OC)C1 (single isomer, unassigned; isomer 1) | 0.12 µM | 4 µM
13 | CC(C)CC(NC(=O)Cc1ccc(F)cc1F)[C@@H](O)CC(=O)N[C@@H](C(=O)N[C@H](C)C(=O)N[C@H](CCC(=O)O)C(=O)N[C@H](Cc1ccccc1)C(=O)O)C(C)C (stereo partly specified) | 140 µM | 
14 | CSCC[C@H](NC(=O)[C@@H](NC(C)=O)C(C)C)C(=O)N[C@@H](CC(C)C)[C@@H](O)CC(=O)N[C@H](C(=O)N[C@@H](C)C(=O)N[C@@H](CCC(=O)O)C(=O)N[C@@H](Cc1ccccc1)C(=O)O)C(C)C (Ac-VM[Sta]VAEF-OH) | 0.3 µM | 
15 | COc1cc(CC(=O)NC(CC(C)C)[C@@H](O)CC(=O)N[C@@H](C(=O)N[C@H](C)C(=O)N[C@H](CCC(=O)O)C(=O)N[C@H](Cc2ccccc2)C(=O)O)C(C)C)cc(OC)c1OC (stereo partly specified) | 94 µM | 
16 | CC(C)C[C@H](NC(=O)C(O)c1cccc2ccccc12)[C@@H](O)CC(=O)N[C@H](C(=O)NC1C[C@@H](C(=O)O)C[C@@H](C(=O)O)C1)C(C)C (stereo partly specified) | 3 µM | 
17 | CSCC[C@H](NC(=O)[C@@H](NC(=O)OC(C)(C)C)C(C)C)C(=O)NC(CC(C)C)[C@@H](O)CC(=O)N[C@@H](C(=O)NCc1cccc(C(=O)O)c1)C(C)C (stereo partly specified) | 4 µM | 
18 | CC(C)C[C@H](NC(=O)C(O)c1ccccc1Br)[C@@H](O)CC(=O)N[C@H](C(=O)NCc1ccc(C(=O)O)cc1)C(C)C (stereo partly specified) | 40 µM | 
19 | CSCC[C@H](NC(=O)[C@@H](NC(=O)OC(C)(C)C)C(C)C)C(=O)NC(CC(C)C)[C@@H](O)CC(=O)N[C@@H](C(=O)NCc1ccncc1)C(C)C (stereo partly specified) | > 100 µM | 
20 | CC(C)C[C@H](NC(=O)C(O)c1cccc2ccccc12)[C@@H](O)CC(=O)N[C@H](C(=O)NCc1ccc(C(=O)O)cc1)C(C)C (stereo partly specified) | 50 µM | 
21 | CSCC[C@H](NC(=O)[C@@H](NC(=O)OC(C)(C)C)C(C)C)C(=O)NC(CC(C)C)[C@@H](O)CC(=O)N[C@@H](C(=O)NCc1cccc(OCC(=O)O)c1)C(C)C (stereo partly specified) | 5 µM | 
22 | CSCC[C@H](NC(=O)[C@@H](NC(=O)OC(C)(C)C)C(C)C)C(=O)NC(CC(C)C)[C@@H](O)CC(=O)N[C@@H](C(=O)NCc1ccc(C(=O)O)cc1)C(C)C (stereo partly specified) | 4 µM | 
23 | COC(=O)[C@@H]1CC(NC(=O)[C@@H](NC(=O)C[C@H](O)[C@H](CC(C)C)NC(=O)C(O)c2cccc3ccccc23)C(C)C)C[C@H](C(=O)OC)C1 (stereo partly specified) | 140 µM | 
24 | CC(C)Cc1ccc(C(=O)NC(CC(C)C)[C@@H](O)CC(=O)N[C@@H](C(=O)N[C@H](C)C(=O)N[C@H](CCC(=O)O)C(=O)N[C@H](Cc2ccccc2)C(=O)O)C(C)C)cc1 (stereo partly specified) | 28 µM | 
25 | COC(=O)CCCCC(=O)NC(CC(C)C)[C@@H](O)CC(=O)N[C@@H](C(=O)N[C@H](C)C(=O)N[C@H](CCC(=O)O)C(=O)N[C@H](Cc1ccccc1)C(=O)O)C(C)C (stereo partly specified) | 50 µM | 

Further lines, with some results ahead:

Row | IC50 [1] | Structure (SMILES) | EC50 [2]
26 | 48 µM | CC(C)CC(NC(=O)c1ccc2ccccc2c1)[C@@H](O)CC(=O)N[C@@H](C(=O)N[C@H](C)C(=O)N[C@H](CCC(=O)O)C(=O)N[C@H](Cc1ccccc1)C(=O)O)C(C)C (stereo partly specified) | 
27 | 28 µM | CO[C@H](C(=O)NC(CC(C)C)[C@@H](O)CC(=O)N[C@@H](C(=O)N[C@H](C)C(=O)N[C@H](CCC(=O)O)C(=O)N[C@H](Cc1ccccc1)C(=O)O)C(C)C)c1ccccc1 (stereo partly specified) | 
28 | 3 µM | CC(C)CC(NC(=O)C(O)c1ccccc1Br)[C@@H](O)CC(=O)N[C@@H](C(=O)N[C@H](C)C(=O)N[C@H](CCC(=O)O)C(=O)N[C@H](Cc1ccccc1)C(=O)O)C(C)C (stereo partly specified) | 
29 | 130 µM | CC(C)CC(NC(=O)Cc1ccccc1)[C@@H](O)CC(=O)N[C@@H](C(=O)N[C@H](C)C(=O)N[C@H](CCC(=O)O)C(=O)N[C@H](Cc1ccccc1)C(=O)O)C(C)C (stereo partly specified) | 
30 | 11 µM | CC(C)CC(NC(=O)C(O)c1ccccc1OCc1ccccc1)[C@@H](O)CC(=O)N[C@@H](C(=O)N[C@H](C)C(=O)N[C@H](CCC(=O)O)C(=O)N[C@H](Cc1ccccc1)C(=O)O)C(C)C (stereo partly specified) | 
31 | 6 µM | CC(C)CC(NC(=O)C(O)c1cccc(Oc2ccccc2)c1)[C@@H](O)CC(=O)N[C@@H](C(=O)N[C@H](C)C(=O)N[C@H](CCC(=O)O)C(=O)N[C@H](Cc1ccccc1)C(=O)O)C(C)C (stereo partly specified) | 
32 | 42 µM | CC(C)CC(NC(=O)Cc1cccc2ccccc12)[C@@H](O)CC(=O)N[C@@H](C(=O)N[C@H](C)C(=O)N[C@H](CCC(=O)O)C(=O)N[C@H](Cc1ccccc1)C(=O)O)C(C)C (stereo partly specified) | 
33 | 25 µM | CC(C)CC(NC(=O)CCCOc1ccccc1)[C@@H](O)CC(=O)N[C@@H](C(=O)N[C@H](C)C(=O)N[C@H](CCC(=O)O)C(=O)N[C@H](Cc1ccccc1)C(=O)O)C(C)C (stereo partly specified) | 
34 | 56 µM | CC(C)CC(NC(=O)Cc1ccc(-c2ccccc2)cc1)[C@@H](O)CC(=O)N[C@@H](C(=O)N[C@H](C)C(=O)N[C@H](CCC(=O)O)C(=O)N[C@H](Cc1ccccc1)C(=O)O)C(C)C (stereo partly specified) | 
35 | 41 µM | CO[C@](C)(C(=O)NC(CC(C)C)[C@@H](O)CC(=O)N[C@@H](C(=O)N[C@H](C)C(=O)N[C@H](CCC(=O)O)C(=O)N[C@H](Cc1ccccc1)C(=O)O)C(C)C)c1ccccc1 (stereo partly specified) | 
36 | 14 µM | CC(C)CC(NC(=O)C(O)c1ccccc1Oc1ccccc1)[C@@H](O)CC(=O)N[C@@H](C(=O)N[C@H](C)C(=O)N[C@H](CCC(=O)O)C(=O)N[C@H](Cc1ccccc1)C(=O)O)C(C)C (stereo partly specified) | 
37 | 27 µM | CCCCOc1ccc(C(=O)NC(CC(C)C)[C@@H](O)CC(=O)N[C@@H](C(=O)N[C@H](C)C(=O)N[C@H](CCC(=O)O)C(=O)N[C@H](Cc2ccccc2)C(=O)O)C(C)C)cc1 (stereo partly specified) | 
38 | 4 µM | CC(C)CC(NC(=O)C(O)c1cccc2ccccc12)[C@@H](O)CC(=O)N[C@@H](C(=O)N[C@H](C)C(=O)N[C@H](CCC(=O)O)C(=O)N[C@H](Cc1ccccc1)C(=O)O)C(C)C (stereo partly specified) | 
39 | 17 µM | CC(C)CC(NC(=O)[C@@H](O)c1ccccc1)[C@@H](O)CC(=O)N[C@@H](C(=O)N[C@H](C)C(=O)N[C@H](CCC(=O)O)C(=O)N[C@H](Cc1ccccc1)C(=O)O)C(C)C (stereo partly specified) | 
